Measurements taken from the EternaBench riboswitch data.

Test system: MS2 coat protein
Experiment: apparent Kd, MS2 coat protein; higher = weaker binding; RNA-MaP array; FMN 200 µM where present
How it was run: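 Apparent Kd: the median of filtered binding-curve fits from single clusters. Designs were transcribed on Illumina sequencing-chip clusters by stalled E. coli RNA polymerase and titrated with SNAP-549-labelled MS2 coat protein from 0.7 or 1.5 nM, doubling to 3 µM, in 100 mM Tris-HCl pH 7.5, 80 mM KCl, 4 mM MgCl2, BSA, DTT, yeast tRNA and Tween-20. Each series ran without and then with constant ligand, and green signal was normalised to red-channel RNA signal and control-cluster median Fmax.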

[1] = designed as: ON switch for flavin mononucleotide, no ligand
[2] = ligand present: flavin mononucleotide, designed as: ON switch for flavin mononucleotide
[3] = designed as: OFF switch for flavin mononucleotide, no ligand
[4] = ligand present: flavin mononucleotide, designed as: OFF switch for flavin mononucleotide

Sequence	apparent Kd [1] [nM]	apparent Kd [2] [nM]	apparent Kd [3] [nM]	apparent Kd [4] [nM]
UUUAUUUUUACAGGAUAUCAUCUAUUUAACUCAUGCACAUGUUUACAUGAGGAUCACCCAUGUUUUGAGAAGGGUAUUGAAACA	246	259		
UUUCAGCAAGGAUAUACGGGCUGUGCUUUUCAUUUCUUACAACAUGAGGAUCACCCAUGUAGAAGGUGCAUCUU			72.5	111
UUUCAUUACCCGAAGGAUAUCGCUCUUCCGACAUGAGGAUCACCCAUGUACUAGCCCUCCCUGCUCGAGAAGGUCGCGCGUGAAC	103	67.4		
UUUCCGCGAGGAUAUGCGGGCUGUGCUUUUCAUUUCUUACCACAUGAGGAUCACCCAUGUAGAAGGUGCUUCUU			154	136
UUUGGGUGGCUGGAGGAUAUUCUAGUGGUUACAUGAGGAUCACCCAUGUGUCGCGCGGUUCGCGAGGAGAAGGCUGGCGGCCGUU	166	46.2		
UUUUAACAUGAGGAUCACCCAUGUGAGGAUAUCGAAAUUUAUAUUAAUAUUAUUAAUUCGAGAAGGCACAUUUU			117	117
UUUUAACAUGAGGAUCACCCAUGUGAGGAUAUCGAAAUUUAUAUUAAUAUUUAUAAUUCGAGAAGGCACAUUUU			170	148
UUUUAACAUGAGGAUCACCCAUGUGAGGAUAUCGAAAUUUAUAUUAAUAUUUAUUAUACGAGAAGGCACAUUUU			73.6	97
UUUUAACAUGAGGAUCACCCAUGUGAGGAUAUCGAUAUUUUUAUUAAUAUUAAUAAAACGAGAAGGCACAUUUU				90.2
UUUUAACAUGAGGAUCACCCAUGUGAGGAUAUCGUAAUUUUUAUUAAUAUUAAUAAAACGAGAAGGCACAUUUU			96.6	81
UUUUACUAGUAAGGAUAUACUAGCGAUUAGCUUGUAGAAGGUGCAGUCUUAUGUAUAACAUGUUAACAUGAGGAUCACCCAUGU	125	37.6		
UUUUCACAUGAGGAUCACCCAUGUGAGGAUAUGGUUUCGCUGGCCGUAGCCAGUGGAACCAGAAGGCGCGUGAU			60.7	66.4
UUUUCGUGAGGAUAUCAGUAGUAAAUAAAUAAAAUUACUACUGAGAAGGCACAUGAGGAUCACCCAUGUUCCUU			12.7	22.9
UUUUGACAUGAGGAUCACCCAUGUCAGGAUAUAGUAGGACAAAUAAAUAAAAGUUCUACUAGAAGGGAUAUGGA			23.2	37.5
UUUUGGCGGGCAGGAUAUACUAAGACAUGAGGAUCACCCAUGUACUUGCAAGAUGUCCGUGUCGAGUAGAAGGGCCAAGCUAUA			4.97	7.8
UUUUUACAUGAGGAUCACCCAUGUCAGGAUAUGUUUAUAUUUUAUUAUUUUAUUUUUUACAGAAGGGACUAUUA			136	66.6
UUUUUACAUGAGGAUCACCCAUGUGAGGAUAUGGAUUCGCUGGCCGUAGCCAGUGGAUCCAGAAGGCGCAUGAU			82.7	280
UUUUUACGAGGAUAUCGUUUUUUUCACAUGAGGAUCACCCAUGUUGUUUAUGUUUCGUUUCGAGAAGGCGUUUGUU			28.2	22.1
UUUUUAUAAUAGAAGGAGGACUUCAUGAGGAUCACCCAUGUGUUAGUACUUAGGAUAUGUAAUAACAUGAGGAUCACCCAUGUC	45.3	45.7		
UUUUUAUUUAUAGGAUAUGGAAACAUGAGGAUCACCCAUGUAUGAUAAGAUAAAUUAUGAUAUAGCCAGAAGGAUAUUAUUUUU	28.5	35.9		
UUUUUAUUUGCAGGAUAUUGUAUUUUAUUACAUCAAGAAGGGCAUUACAUGAGGAUCACCCAUGUCUUCCUAUGGUUAACUAGU			12.3	10.2
UUUUUAUUUGUAGGAUAUGGAGACAUGAGGAUCACCCAUGUAUGAUAAGCUAAAUUAUGAUGUGGCCAGAAGGAUAUUAUUUUU	51.1	72.6		
UUUUUGAAGCUUCGUCAAUACAGUUAGGAUAUGAGAGACAUGAGGAUCACCCAUGUGCAUGUUGAUUAGAAGGAACAACUAUCU			14.2	12.7
UUUUUGUCAGGAUAUGACUAGAUGCACGUUAGUGCAUCUACUUAGAAGGGACAUGAGGAUCACCCAUGUAUUCC			29.8	24.3
UUUUUGUGAGGAUAUCAGUAGUAAAAAAAUAAAAUUACUACUGAGAAGGCACAUGAGGAUCACCCAUGUUCUUU			18.7	58.5
UUUUUGUGAGGAUAUUAGUAGUAAAAAAAUAAAAUUACUACUGAGAAGGCACAUGAGGAUCACCCAUGUUCCUC			35.7	174
UUUUUUUACUAGGAUAUCGCCGCCGAAAGGCGGCGAGAAGGAGUAACAUGAGGAUCACCCAUGUGUCCUUUUUU			21.9	74.2
